Laboratory results reported in PMC2151523 (The Journal of General Physiology, 2006).
Values joined by “and” are separate entries in the source; they are usually repeats but may differ in a detail not shown here. Equal values may be shown once. Read-outs that look alike come from different tables or passages of the source.

Experiments:
[1] = target: T1, bovine rod CNGA1 channels (Bos taurus, UniProt Q00194); format: biochemical; conditions: for δ (Woodhull fit, best-fit): four blockers in the same patch (Fig. 4 C)
T1 sequence (Q00194 1-690): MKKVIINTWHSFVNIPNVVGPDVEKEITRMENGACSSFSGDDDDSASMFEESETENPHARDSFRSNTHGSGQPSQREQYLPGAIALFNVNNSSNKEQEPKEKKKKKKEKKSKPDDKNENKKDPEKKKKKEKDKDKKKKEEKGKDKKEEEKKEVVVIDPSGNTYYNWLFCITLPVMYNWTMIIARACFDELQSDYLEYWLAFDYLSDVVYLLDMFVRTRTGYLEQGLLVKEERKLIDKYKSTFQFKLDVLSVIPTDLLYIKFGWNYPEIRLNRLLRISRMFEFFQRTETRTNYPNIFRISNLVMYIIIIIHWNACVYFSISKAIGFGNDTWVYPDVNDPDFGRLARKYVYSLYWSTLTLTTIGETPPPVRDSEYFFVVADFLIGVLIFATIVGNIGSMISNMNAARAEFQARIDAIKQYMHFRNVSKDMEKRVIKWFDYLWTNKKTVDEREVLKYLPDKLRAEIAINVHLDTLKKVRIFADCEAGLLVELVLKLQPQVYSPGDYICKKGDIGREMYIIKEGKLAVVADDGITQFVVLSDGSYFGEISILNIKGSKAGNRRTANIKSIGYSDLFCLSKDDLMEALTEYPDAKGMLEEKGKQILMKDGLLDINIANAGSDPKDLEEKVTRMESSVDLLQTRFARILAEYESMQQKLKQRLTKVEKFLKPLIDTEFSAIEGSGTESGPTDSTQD
How it was run: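 Inside-out patches from HEK293 cells expressing bovine rod CNGA1. Bath and pipette solution: 160 mM NaCl, 1 mM EGTA, 1 mM EDTA, 10 mM HEPES, pH 7.4. Currents were elicited with 1 mM cGMP by steps from −80 to +80 mV in 20 mV increments from a 0 mV holding potential. Records without cGMP were subtracted, and blocker was added to the bath. Block was read 10–40 s after exchange, at the end of the +80 mV pulse. KD and n came from a Hill fit. δ came from Woodhull fits of per-voltage KD and was averaged over 10 patches. Comparisons were made in the same patch and bracketed by controls.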

CNGA1 channel = target: T2, CNGA1 channel (Bos taurus, UniProt Q00194); assay: Single channel recordings of blockade, inside-out patches; format: biochemical, bovine; conditions: +70 mV, 2 mM cGMP
T2 sequence (Q00194 1-690): T1 sequence (Q00194 1-690)
How it was run: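 Single-channel recordings were made in inside-out patches with 7–10 MΩ pipettes at +70 mV with saturating 2 mM cGMP. Signals were sampled at 20 kHz, Bessel-filtered at 5 kHz, then digitally filtered at 2 kHz. Amplitude histograms (40 s of record) were fitted with two Gaussians. Open dwell-time distributions were fitted with two exponentials. τ2 was normalised to its blocker-free value, and its dose response was fitted with a Hill equation.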

391C CNGA1 channels = assay: Cd2+ inhibition in the closed state and its slowing by blocker; format: biochemical, bovine
[2] = system: 391C cysteine-less CNGA1 channels; format: biochemical, bovine; conditions: for modification rate open state versus closed state: average rates (Fig. 11 D)
How it was run: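 391C channels were expressed in Xenopus oocytes and recorded 3–5 d after cRNA injection. Solutions contained 120 mM NaCl, 1 mM EGTA, 1 mM EDTA, 10 mM HEPES, pH 7.4. MTS reagent was applied for 2 s at 0 mV, with 2 mM cGMP (open state) or without it (closed state). Current was then monitored by a 50-ms step to +80 mV in 2 mM cGMP. Each value is the mean of at least three experiments.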

CNGA1 channels [3] = conditions: ref Flynn and Zagotta, 2001; cited from earlier work
Kv channels = conditions: cysteine at valine of PVP region; ref Liu et al., 1997; cited from earlier work
CNGA1 channels [4] = conditions: cited from earlier work
[5] = read-out: average KD0, 0 mV, average of several patches
[6] = 500 μM reagent, estimated from τ

**Q.** Which “average δ” value ([1]; average of several patches) does the source give for `CCC[N+](CC)(CC)CC` [C3-TEA] here?
**A.** Its value is −0.40 ± 0.08.

**Q.** What about the Kd [1, 5] of the same compound?
**A.** Its Kd is 31 mM.

**Q.** Which results are given for `CCCC[N+](CC)(CC)CC` [C4-TEA]?
**A.** average δ ([1]; average of several patches): −0.40 ± 0.03; δ (Woodhull fit, best-fit) ([1]; 1 mM cGMP): −0.45 ± 0.02; Kd [1, 5]: 11 mM

**Q.** For `CCCCCC[N+](CC)(CC)CC` [C6-TEA, hexyltriethylammonium], which “average δ” value ([1]; average of several patches) is on record?
**A.** The value was −0.48 ± 0.02.

**Q.** And the “δ (Woodhull fit, best-fit)” value ([1]; 1 mM cGMP)?
**A.** Its value is −0.53 ± 0.02.

**Q.** And the Kd [1, 5]?
**A.** Its Kd is 5 mM.

**Q.** What does the source list for `CCCCCCCC[N+](CC)(CC)CC` [C8-TEA]?
**A.** δ (Woodhull fit, best-fit) ([1]; 1 mM cGMP): −0.44 ± 0.02; Kd [1, 5]: 0.9 ± 0.2 mM

**Q.** With `CCCCCCCCCC[N+](CC)(CC)CC` [C10-TEA, decyltriethyl ammonium] as the compound, how does the “extent of blockade at subsaturating versus saturating cGMP” value ([1]; 5 μM blocker, +80 mV) read?
**A.** Its value is “Blockade was larger at subsaturating levels of cGMP”.

**Q.** And the “blockade levels under saturating cGMP, cIMP or cAMP” value ([1]; 15 μM blocker, +80 mV, 16 mM agonist)?
**A.** The value was “Blockade levels were larger for cIMP and cAMP”.

**Q.** And the Hill coefficient n ([1]; +80 mV, 1 mM cGMP, one patch (Fig. 2 A))?
**A.** Its Hill coefficient n is 1.19 ± 0.04.

**Q.** And the “δ (Woodhull fit, best-fit)” value ([1]; 1 mM cGMP)?
**A.** Its value is −0.44 ± 0.01.

**Q.** And the Kd [1, 5]?
**A.** Its Kd is 0.05 ± 0.01 mM.

**Q.** And the Kd ([1]; read-out: average KDc, four different patches)?
**A.** The Kd was 0.0023 ± 0.0006 mM.

**Q.** And the “amplitude for the open state” value (CNGA1 channel; 5 μM blocker)?
**A.** The value was 2.317 ± 0.002 pA.

**Q.** And the “area of the nonconductive level in current histogram” value (CNGA1 channel; 5 μM blocker, 5% without blocker)?
**A.** The value was 26%.

**Q.** And the “area of the open state in amplitude histogram” value (CNGA1 channel; 5 μM blocker, 95% without blocker)?
**A.** The value was 74%.

**Q.** And the “open dwell-time fraction A1” value (CNGA1 channel; 25 μM blocker)?
**A.** Its value is 0.19.

**Q.** And the “open dwell-time fraction A2” value (CNGA1 channel; 25 μM blocker)?
**A.** The value was 0.81.

**Q.** And the “open dwell-time fast component τ1” value (CNGA1 channel; 25 μM blocker, 0.7 ms in control)?
**A.** Its value is ~0.7 ms and 0.6 ms.

**Q.** What about the “apparent mean open time of the main (slow) component, τ2” value (CNGA1 channel; 25 μM blocker, 12.2 ms in control) of the same compound?
**A.** Its value is 3.74 ms and 3.7 ms.

**Q.** For `CCCCCCCCCC[N+](C)(C)C` [C10-TMA, decyl-trimethyl ammonium], which “difference in apparent affinity as compared with C10-TEA” value ([1]; 50 μM, +80 mV, 1 mM cGMP) is on record?
**A.** The value was 1.8 fold.

**Q.** Which “time constant τ of current inhibition by Cd2+, closed state” value (391C CNGA1 channels; 6 μM Cd2+, no cGMP, no blocker) does the source give for `[Cl][Cd][Cl]` [Cd^2+, CdCl2] here?
**A.** Its value is 2.64 ± 0.08 s.

**Q.** What about the “effect on cysteine-less wild-type channels” value (391C CNGA1 channels; 50 μM Cd2+, unpublished data) of the same compound?
**A.** Its value is “no effect”.

**Q.** What about the “recovery of current inhibition” value (391C CNGA1 channels; unpublished data) of the same compound?
**A.** The value was 20–40%.

**Q.** And the “time course τ of recovery of current inhibition” value (391C CNGA1 channels; unpublished data)?
**A.** The value was ~100 s.

**Q.** Which results are given for `CC[N+](CC)(CC)CCCSS(C)(=O)=O` [MTS-PtrEA]?
**A.** time constant τ of modification, open state ([2]; 500 μM reagent, 2 mM cGMP): 5.7 ± 0.3 s; time constant τ of modification, closed state ([2]; 500 μM reagent, absence of cGMP): 27 ± 1 s; modification rate, closed state [2, 6]: 74 M⁻¹ s⁻¹; modification rate, open state [2, 6]: 351 M⁻¹ s⁻¹; modification rate open state versus closed state [2]: three to seven

**Q.** For `CS(=O)(=O)SCCN` [MTSEA, amino ethyl-MTS], which “modification rates in both closed and open state” value (CNGA1 channels [3]) is on record?
**A.** Its value is 10^3–10^4 M^−1s^−1.

**Q.** With `C[N+](C)(C)CCSS(C)(=O)=O` [MTSET, trimethylammonium ethyl-MTS] as the compound, how does the “modification rate in the closed state” value (Kv channels) read?
**A.** The value was 1 M⁻¹ s⁻¹.

**Q.** And the “state-dependent accessibility (modification rate)” value (Kv channels)?
**A.** The value was ~10^6 M^−1s^−1.

**Q.** For `CC[N+](CC)(CC)CCSS(C)(=O)=O` [MTSTEA], which “modification rate open state versus closed state” value [2] is on record?
**A.** The value was “three to seven”.

**Q.** Which reduction in current ([1]; 5 mM blocker, +80 mV, 1 mM cGMP) does the source give for `CC[N+](CC)(CC)CC` [TEA, tetraethylammonium] here?
**A.** Its reduction in current is ~35%.

**Q.** And the “average δ” value ([1]; average of several patches)?
**A.** Its value is −0.31 ± 0.04.

**Q.** What about the Kd [1, 5] of the same compound?
**A.** Its Kd is 35 mM.

**Q.** Which “apparent affinity in the closed state compared with the open state” value (CNGA1 channels [4]; ref Fodor et al., 1997b, Ghatpande et al., 2003) does the source give for `CCCCNc1ccc(C(=O)OCCN(C)C)cc1` [Tetracaine, tetracaine] here?
**A.** The value was ~10^3 times higher.

**Q.** Which “apparent affinity for closed channels compared with open channels” value (CNGA1 channels [4]; ref Rosenbaum et al., 2004) does the source give for `Cc1cc(N)c2ccccc2[n+]1CCCCCCCCCC[n+]1c(C)cc(N)c2ccccc21` [dequalinium] here?
**A.** Its value is “three- to fivefold”.
